From ChEMBL document CHEMBL1133383, “Synthesis and enzyme inhibitory activities of a series of lipidic diamine and aminoalcohol derivatives on cytosolic and secretory phospholipases A2” (Bioorg Med Chem Lett, 2000)

What was measured:
[1] = target: T1, Cytosolic phospholipase A2 (Mus musculus) (UniProt P47713); assay: (§1) Effect on cytosolic Phospholipase A2 (PLA2) activity at a concentration of 100 uM
T1 sequence (whole entry): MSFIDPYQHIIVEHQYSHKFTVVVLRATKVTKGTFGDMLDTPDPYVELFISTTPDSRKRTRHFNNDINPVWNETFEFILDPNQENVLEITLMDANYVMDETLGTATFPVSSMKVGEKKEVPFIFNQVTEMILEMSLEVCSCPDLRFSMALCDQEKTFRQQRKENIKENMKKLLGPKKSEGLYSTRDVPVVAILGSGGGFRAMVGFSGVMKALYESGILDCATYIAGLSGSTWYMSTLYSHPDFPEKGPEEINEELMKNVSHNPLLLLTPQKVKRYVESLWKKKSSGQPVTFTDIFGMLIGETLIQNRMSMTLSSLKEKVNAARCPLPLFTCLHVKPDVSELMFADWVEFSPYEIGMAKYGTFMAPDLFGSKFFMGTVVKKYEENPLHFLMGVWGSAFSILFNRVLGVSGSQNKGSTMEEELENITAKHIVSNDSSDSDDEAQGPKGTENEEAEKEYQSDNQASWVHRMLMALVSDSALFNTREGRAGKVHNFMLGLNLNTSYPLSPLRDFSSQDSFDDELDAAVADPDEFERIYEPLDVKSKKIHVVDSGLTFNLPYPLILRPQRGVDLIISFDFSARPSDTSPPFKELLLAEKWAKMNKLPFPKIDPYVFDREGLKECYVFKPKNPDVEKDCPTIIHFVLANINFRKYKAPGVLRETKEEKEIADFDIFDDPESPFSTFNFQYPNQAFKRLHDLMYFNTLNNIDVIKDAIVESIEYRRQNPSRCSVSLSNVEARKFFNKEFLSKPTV
How it was run: (§2)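 Group IV cytosolic PLA2 from the RAW 264.7 macrophage line. Percent inhibition was measured at a single test concentration and reported as mean ± SEM (n=6). IC50 was determined only for compounds reaching 50% inhibition at that concentration.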

[2] = target: T2, Cytosolic phospholipase A2 (Mus musculus, UniProt P47713); assay: as §1; how it was run: as §2
T2 sequence (P47713 whole entry): T1 sequence (whole entry)

[3] = target: T3, Phospholipase A2, membrane associated (Homo sapiens, UniProt P14555); assay: (§3) Inhibition of secretory PLA2 activity in human recombinant synovial enzyme using [3H]oleate labelled membranes at a concentration of 10 uM
T3 sequence (P14555 whole entry): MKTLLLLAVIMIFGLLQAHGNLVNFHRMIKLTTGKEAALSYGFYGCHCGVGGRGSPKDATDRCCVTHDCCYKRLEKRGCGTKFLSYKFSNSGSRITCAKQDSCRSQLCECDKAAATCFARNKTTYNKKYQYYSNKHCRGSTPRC
How it was run: (§4)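 Secretory PLA2 activity was measured using autoclaved [3H]oleate-labelled membranes as substrate. The enzyme was either group II human recombinant synovial PLA2 or group I porcine pancreatic PLA2. Percent inhibition at a single concentration is reported as mean ± SEM (n=6), with significance marked at P<0.05 and P<0.01.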

[4] = target: T4, Phospholipase A2, membrane associated (Homo sapiens) (UniProt P14555); assay: as §3; how it was run: as §4
T4 sequence (whole entry): T3 sequence (P14555 whole entry)

[5] = target: Phospholipase A2 (Homo sapiens) (UniProt P04054); conditions: Naja naja; 10 uM
[6] = target: Phospholipase A2 (Homo sapiens) (UniProt P04054); conditions: Apis mellifera; 10 uM

Phospholipase A2 (Homo sapiens), sequence (P04054 23-148 limits assumed): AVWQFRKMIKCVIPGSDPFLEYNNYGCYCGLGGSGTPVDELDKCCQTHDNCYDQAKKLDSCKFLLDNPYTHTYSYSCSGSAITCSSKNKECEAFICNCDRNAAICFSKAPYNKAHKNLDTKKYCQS

| SMILES | I [1] [%] | IC50 [2] [µM] | also measured |
| --- | --- | --- | --- |
| CCCCCCCCCCCCCCC(=O)NC(CCCCCCCCCCCCCC)COC(=O)CCCCCCCCCCCCCC (centres undefined) | 5.1 |  |  |
| CCCCCCCCCCCCCCC(COC(=O)CCCCCC)NC(=O)CCCCCC (centres undefined) | 2.3 |  |  |
| CCCCCCCCCCCCCCC(COCc1ccccc1)NCC (centres undefined) | 0 |  |  |
| CCCCCCCCCCCCCCC(COCc1ccccc1)NC(=O)CCC(=O)O (centres undefined) | 72 | 62.8 |  |
| CCCCCCCCCCCCCCC(COCc1ccccc1)NC(=O)CCCC(=O)O (centres undefined) | 84.8 | 10.5 |  |
| CCCCCCCCCCCCCCC(COCc1ccccc1)NC(=O)/C=C/C(=O)O (centres undefined) | 60.7 | 69.5 |  |
| CCCCCCCCCCCCCCC(=O)NC(CCCCCCCCCCCCCC)COC(=O)CCCCCC (centres undefined) | 0.5 |  |  |
| CCCCCCCCCCCCCCC(COCc1ccccc1)N(CC)CC (centres undefined) | 1.9 |  |  |
| CCCCCCCCCCCCCCC(N)CNC(=O)CCCC(=O)O (centres undefined) | 0 |  |  |
| CCCCCCCCCCCCCCC(CO)NCC(=O)O (centres undefined) | 25 |  |  |
| CCCCCCCCCCCCCCC(N)CN(CC)CC (centres undefined) | 90.6 | 11.9 | IC50 [3]: 5.6 µM; I [4]: 82.7%; I [5]: 51.5%; I [6]: 57.6% |
| CCCCCCCCCCCCCCCC(=O)C(F)(F)F | 67.7 | 11.7 |  |
| CCCCCCCCCCCCCCC(CNCC(=O)OCC)NC(=O)OC(C)(C)C (centres undefined) | 0 |  |  |
| CCCCCCCCCCCCCCC(N)CN(CC(=O)OCC)CC(=O)OCC (centres undefined) | 43.9 |  |  |
| CCCCCCCCCCCCCCC(CO)NCC (centres undefined) | 25.2 |  | IC50 [3]: 3.7 µM; I [4]: 80%; I [5]: 62.6%; I [6]: 63.5% |
| CCCCCCCCCCCCCCC(CO)NC(=O)CCCC(=O)O (centres undefined) | 0 |  |  |
